Compounds with a hit are over-represented: about 3.5% of the library has one in this group of screens.
MrgX1 allo act = positive allosteric modulators of MrgX1, primary screen, HEK293 cells, Fluo-4 calcium flux. Mas-related G-protein coupled receptor member X1 (Homo sapiens), Q96LB2. FDSS; stronger effect = higher value. B-score at 10 µM. 310,000 tested, 0.63% active. AID 588675, 2011;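 active = plate-corrected calcium response at least 3 library SD above typical, normal starting fluorescence, not activating the receptor alone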;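 note: compound read alongside a low EC10 to EC30 dose of BAM8-22 agonist; peak minus trough fluorescence over baseline measured at the second addition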
MrgX1 agonist = agonists of human MrgX1 receptor, primary screen, HEK293 cells, Fluo-4 calcium flux; Mas-related G-protein coupled receptor member X1 (Homo sapiens), Q96LB2; Fluo-4 calcium fluorescence, agonist mode; stronger effect = higher value; B-score at 10 µM; 310,000 tested, 0.44% active; AID 588627, 2011;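 active = calcium response B-score plate-corrected fluorescence ratio at least 3 library SD, with starting fluorescence B-score inside 5 SD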
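Material – MrgX1-expressing HEK293 cells · Input – 15,000 cells seeded per well · Dosing – compound as first of three additions · Times – overnight seeding, then 1 h dark dye loading · Measured by – kinetic Fluo-4 NW fluorescence of intracellular calcium · Read-out – B-scored fluorescence response ratio · Benchmarks – positive and negative control wells on each plate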
MrgX1 antag = antagonists of human MrgX1 receptor, primary screen, HEK293 cells, Fluo-4 calcium flux; Mas-related G-protein coupled receptor member X1 (Homo sapiens), Q96LB2; BAM8-22 antagonism; stronger effect = lower value; B-score at 10 µM; 310,000 tested, 1.3% active; AID 588676, 2011;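 active = calcium-response B-score plate-corrected more than 3 library SD below zero, starting fluorescence within 5 deviations, no agonist response on first addition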;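 note: peak minus trough fluorescence over baseline after final BAM8-22 challenge near maximal dose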
RGS4 pot = RGS4 potentiators or activators, primary screen, cell-based, HEK293 M3R inducible RGS4, calcium flux. carbachol calcium flux Fluo4; stronger effect = lower value. B-score at 10 µM. 310,000 tested, 0.92% active. AID 463111, 2010;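 active = B-score of the integrated calcium signal more than 4 SD below the library mean, with starting fluorescence not abnormally high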;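 note: negative B-score means reduced calcium response which marks RGS4 activation or potentiation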
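test system = HEK293 cells with stable M3R and inducible RGS4 | schedule = recording 10 s baseline at 1 Hz, 100 s post-agonist | technique = Fluo4-AM (2 µM) calcium-flux fluorescence, kinetic read | measure = Agonist-evoked peak-minus-minimum fluorescence over baseline, integrated ratio, B score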
RGS4 block = RGS4 inhibitors, primary screen, cell-based, HEK293 M3R inducible RGS4, calcium flux; Regulator of G-protein signaling 4 (Homo sapiens), P49798; Fluo-4 calcium flux; stronger effect = higher value; triggered by carbachol at its EC20; B-score at 10 µM; 310,000 tested, 0.45% active;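 active = B-score, a plate-corrected calcium signal, over three deviations above library mean, with baseline fluorescence within five deviations of library mean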;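 note: RGS4 expression induced by doxycycline in cells with stable M3 receptor; B-score is computed from the integrated fluorescence ratio over baseline after carbachol; higher B-score means a larger calcium signal and so more RGS4 inhibition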
Target sequence (P49798 whole entry, looked up): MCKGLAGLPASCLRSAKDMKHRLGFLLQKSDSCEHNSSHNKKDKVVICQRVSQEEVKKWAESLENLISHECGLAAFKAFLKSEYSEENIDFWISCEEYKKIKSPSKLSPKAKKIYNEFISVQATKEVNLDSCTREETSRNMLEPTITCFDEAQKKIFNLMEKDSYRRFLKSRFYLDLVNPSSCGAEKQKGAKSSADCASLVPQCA
Active calls of the source: *; i = inactive; . = no result given.

SMILES	MrgX1 allo act	MrgX1 agonist	MrgX1 antag	RGS4 pot	RGS4 block
CC(=O)N(c1ccccc1)C1CCCC1	i	i	i	i	i
CC(C)(C)c1cc(/C=N/NC(=O)C[n+]2ccccc2)cc(C(C)(C)C)c1O	i	i	i	-7*	i
CCN1/C(=C/c2cc[n+](C)cc2)C=Cc2cc(C)ccc21	i	i	-7*	.	.
O=C(Oc1ccc(Br)cc1C(=S)N1CCOCC1)c1ccc([N+](=O)[O-])cc1[N+](=O)[O-]	i	i	i	-7.5*	i
Cc1ccc(OCCCC(=O)NC(C)c2ccccc2)cc1 (stereo not given)	i	i	i	i	i
CCOC(=O)c1nn(-c2ccccc2)c(=O)cc1SC1CCCCC1	i	i	i	i	i
O=C(NNC(=O)c1cc(-c2cccc(Br)c2)nc2ccccc12)c1csc(N2CCOCC2)n1	i	i	i	-7.6*	i
O=C(O)COCC(=O)N1CCCN(c2nccc(C(F)(F)F)n2)CC1	i	i	i	i	i
CC1=NN(c2ccc(Br)cc2)C(=O)/C1=C/c1ccc(-c2ccccc2C(=O)O)o1	9.3*	i	i	i	i
O=C(Nc1cccc(C(F)(F)F)c1)C1CCN(S(=O)(=O)c2cccnc2)CC1	i	i	i	i	i
COC(=O)c1ccc(NC(=O)CSc2ccccn2)cc1	i	i	i	i	i
Cc1cc(O)c(/C=N/OCc2ccc(Cl)cc2Cl)c(=O)o1	i	i	i	i	i
Cc1cc(C)nc(/N=C(\N)Nc2ccc(F)c([N+](=O)[O-])c2)n1	i	38*	i	i	i
CC(C)(C)NC(=O)C(c1cccs1)N(Cc1ccc(F)cc1)C(=O)c1csnn1 (stereo not given)	i	i	i	i	i
COc1ccccc1OCCCCN1CCN(C(c2ccccc2)c2ccccc2)CC1	i	i	i	-8.1*	i
O=[N+]([O-])c1cc([N+](=O)[O-])c(Oc2c(F)ccc(F)c2F)cc1NN1CCCCC1	i	i	i	-7.2*	i
CC1CCN(c2cc(N)c(Cl)cc2[N+](=O)[O-])CC1	7.3*	i	i	i	i
CCOc1ccc(CCNC(=O)Cn2ccc3ccccc3c2=O)cc1OCC	i	i	i	i	i
O=C(CCN1CCCCC1)c1ccccc1	i	i	i	i	i
O=[N+]([O-])c1ccc(N/N=C2\CC3CC=CC23)cc1 (stereo not given)	8.1*	i	i	i	i
CCCCNc1nc(N(C)c2ccccc2)nc(-n2ccnc2)n1	i	i	i	i	i
COc1cccc(C(=O)NCC2(c3ccccc3)CCCC2)c1	i	i	i	i	i
CCc1[nH]nc2c1C1(C(=O)N(Cc3ccccc3)c3ccccc31)C(C#N)=C(N)O2 (stereo not given)	i	i	i	i	i
CCS(=O)(=O)C1=NN2C(=N)/C(=C\c3ccc(OS(=O)(=O)c4ccccc4)cc3)C(=O)N=C2S1	7.2*	i	i	i	i
COc1ccc(-c2cc(C(=O)Nc3ccccc3O)c3ccccc3n2)cc1OC	i	i	i	-7.3*	i
Cc1cc(C)n(-c2ccc(C(F)(F)F)cc2[N+](=O)[O-])n1	i	i	i	-9.3*	i
